Variants at the floor of the assay were thinned out.
B1: tRNA (parent)
chain: GUUCCGUUGGCGUAAUGGUAACGCGUCUCCCUCCUAAGGAGAAGACUGCGGGUUCGAGUCCCGUACGGAACG

Variants of: B1
Assay: yeast fitness relative to wild type (ratio to wild type); higher = fitter; tRNA-Arg(CCU), competitive growth, 37 C, YPD
Outline: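 The tRNA-Arg(CCU) gene variants were made by chemical synthesis with a 3% per-site mutation rate at 69 sites and inserted at the native genomic locus of Saccharomyces cerevisiae. After pooling, the strains were competed in YPD at 37°C for 24 hours in six parallel replicates. Gene amplicons from the start population and each end population were read by 100-nucleotide paired-end sequencing, and Darwinian fitness relative to wild type was taken from genotype frequency changes. Genotypes needed ≥ 100 starting reads, and estimates < 0.5 were set to 0.5.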

Variant | yeast fitness
GUUCCGUUGGCGUAAAGGUAACGCGUCUCCAUCCUAAGGCGAAGACUGCGGCUUCGAGUCCCGUACGGAACG [U16A C31A A40C G52C] | ≤ 0.5
GUUCCGUUGGCGUAAAGGUAACGUGUCUCCCUUCUUAGGUGAAGACUGCGGGUUCCGGUCCCGUACGGCACG [U16A C24U C33U A36U A40U G56C A57G A69C] | ≤ 0.5
GUUCCGUUGGCGUAAAGGAAACGCGUCUCCCUCCUAAGGAGAAGAUUGCGGGUUCGAGUCGCGUACGGAACG [U16A U19A C46U C61G] | 0.571
GUUCCGUUGGCGUAAAGGUAACGCGUCUCCCUCCUAAGGAGAAGACUGCGGGUUCGAGUCCUGUACGGAACG [U16A C62U] | 0.918
GUUCCGUUGGCGUAAAGGUAAACCGUCUCCCUCUUGAGGUGAAGACUGCGGGUUCGAGUCCCGUACGGAACG [U16A C22A G23C C34U A36G A40U] | ≤ 0.5
GUUCCGUUGGCGUAAAGGUAACGCGUCUCCAUCCUAAGGCGAAGACUGCGGGUUCGAGUCCCGUACGGAACG [U16A C31A A40C] | ≤ 0.5
GUUCCGUUGGCGUAAAGGUAAGGCGUCUCCCUCCUAAGGAGAAGACUGCGGGUUCGAGUCCCGUACGGUACG [U16A C22G A69U] | 0.791
GUUCCGUUGGCGUAAAGGUAACGCGUCUCCCUCCUAAGGAGUAGACUGCGGGUUCGAGUCCCGUACGGAACG [U16A A42U] | 0.907
GUUCCGUUGGCGUAAAGGUAACGCGUCUCCCUCCUAGGGCGAAGACGGCGGGUUCGAGUCCCGUACGGAACG [U16A A37G A40C U47G] | ≤ 0.5
GUUCCGUUGGCGUAAAGAUAACGCGUCUCCUUCCUAAGGAGAAGACUGCGGGUUCGAGUCCCGUGCGGAACG [U16A G18A C31U A65G] | 0.548
GUUCCGUUGGCGUAAAGGUAACGCGUCUCGCUCCUAAGGAGAAGACUGCAGGUUCGAGUACCGUACGGAACG [U16A C30G G50A C60A] | 0.547
GUUCCGUUGGCGUAAAGGUAACGCGUCUCCGUCCUAAGGAGAAGACUGCGGGUUCGAGUCCCGUACGGAACG [U16A C31G] | 0.87
GUUCCGUUGGCGUAAAGGUAACGCGUCUCUCUCCUAAGGAGAAGGCUGCGGGUUCGAGUCCCGUACGGAACG [U16A C30U A45G] | ≤ 0.5
GUUCCGUUGGCGUAAAGGUAACGCGUCUCCCUCCUAAGGAGACGGCUGCGGGUUCGAGUCCCGUACGGAACG [U16A A43C A45G] | 0.988
GUUCCGUUGGCGUAAAGGUAACGCGUCUCCAUCGUAAGGAGAAGACUGCGGGUUCGAGUUCCGUACGUAACG [U16A C31A C34G C60U G68U] | ≤ 0.5
GUUCCGUUGGCGUAAAGGUAACGCGUCUCCCUCCUAGGAAGAAGACUGAAGGUUCGAGUCCCGUACGCAACG [U16A A37G G39A C49A G50A G68C] | 0.531
GUUCCGUUGGCGUAAAGGUAUCGCGUCUCCCUGCUAAGGAGAAGACUGCGGGUUCGAGUCCCGUACGGAACG [U16A A21U C33G] | ≤ 0.5
GUUCCGUUGGCGUAAAGAUAACGCGUCUCCUUCCUAAGGAGAAGACUGCGGGUUCGAGUCCCGUACGGAACG [U16A G18A C31U] | ≤ 0.5
GUUCCGUUGGCGUAAAGGUAACGCGUCUCCGUCCUAAGGAGAAGACUGCGGGUUCGAGUCCCGUUCGGAGCG [U16A C31G A65U A70G] | ≤ 0.5

Variant | yeast fitness
GUUCCGUUGGCGUAAAGGUAACGCGUCUCCCUCCUAAGGAGAAGACUGCGGGUUUGCGUCCCGUACGGAACG [U16A C55U A57C] | ≤ 0.5
GUUCCGUUGGCGUAUUGGUAACGCGUCUCCCACCUAAGGAGAAGACUGCAAGUUCCAGUCGCGUACGGAACG [A15U U32A G50A G51A G56C C61G] | 0.538
GUUCCGUUGGCGUAUUGGUAACGCGUCUCCCUCCUAAGGAGAAGACUGCGGGUUCGAGCCCCGUACGGAACG [A15U U59C] | 0.788
GUUCCGUUGGCGUAAAGGUAACGUGUCUCGCUCCAAAGGAGAAGACUGCGGGUUCGAGUCCCGUACGGAACG [U16A C24U C30G U35A] | 0.539
GUUCCGUUGGCGUAAAGGUUACGGGUCUCCCUGCUAAGGAGAAGACUGCGGGUUCGAGUCCCGUACGGAACG [U16A A20U C24G C33G] | ≤ 0.5
GUUCCGUUGGCGUAAAGGUAACGCGUCUCCCUCCUAAGGUGAAGACUGCGGGUUCGAGUCCCGUACGGAACG [U16A A40U] | 1
GUUCCGUUGGCGUAAAGGUAACGCGACUCCCUCCUAAGGAGAAGACUGGGGGUUCGAGUCACGUACGGAACG [U16A U26A C49G C61A] | 0.586
GUUCCGUUGGCGUAAAGGUAACGAGUCUCCCUCCUAAGGAGAGGACUGCGGGUUCGAGUCCCGUACGAAACG [U16A C24A A43G G68A] | ≤ 0.5
GUUCCGUUGGCGUAAAGGUAACGCGUCUGCCUCCUAAGGAGAAGACUGCGGGUUCGAGUCCCGUACGGAACG [U16A C29G] | 0.669
GUUCCGUUGGCGUAUUGGUAACGCGUCUCCCUCCUAAGGAGAAGACCGGGGGUUUGAGUCCCGUUCGGAACG [A15U U47C C49G C55U A65U] | 0.531
GUUCCGUUGGCGUAAAGAUAACGCGUCUCCCUCCUAAGGAGAAGACUGCGGGUUCAAGUCCCGUACCGAACG [U16A G18A G56A G67C] | ≤ 0.5
GUUCCGUUGGCGUAAAGGUCACGCGUCUCCCUCCUAAGGAGAAGACUGCGGGUUCGAGUCCCGUACGGAACG [U16A A20C] | 1.02
GUUCCGUUGGCGUAAAGGGAACGCGUCUCCCUUCUAAGGCAACGACUGCGGGUUCGAGUCGCGUACGGAACG [U16A U19G C33U A40C G41A A43C C61G] | ≤ 0.5
GUUCCGUUGGCGUAAAGGUAGUGCGUCUCCCUCCUAAGGAGAAGACUCCGGGUUCGAGUCCCCUACGGAACG [U16A A21G C22U G48C G63C] | ≤ 0.5
GUUCCGUUGGCGUAAAGGUAACGCGUCUCCCUCCUAAGAAGGAGACUGCGGGUUAGAGUCCAGUACGGAACG [U16A G39A A42G C55A C62A] | ≤ 0.5
GUUCCGUUGGCGUAAAGGUAACGGGUCUCCCUCCUAAGGAGAAGACUGCGGGUUCGAGUAGCGUACGGAACG [U16A C24G C60A C61G] | ≤ 0.5
GUUCCGUUGGCGUAAAGGUAACGCGUCUCCCUCCUGAGGAGAAGACUGCGAGUUCGAGUCCCGUACGGAACG [U16A A36G G51A] | ≤ 0.5
GUUCCGUUGGCGUAAAGGUAACGCGUCUCUCUCCUAAGGAGAAGACUGCGGGUUCGUGUCCCGUACGGAACG [U16A C30U A57U] | ≤ 0.5
